The values below come from ChEMBL document CHEMBL1165969, “Synthesis and cytotoxicity of novel indirubin-5-carboxamides” (Bioorg Med Chem, 2010).

Data set [1] is described as follows: Solubility in water by spectrophotometry. Format: physicochemical.
A short description of data set [2]: Antiproliferative activity against human LXFL 529L cells after 3 days by sulforhodamine B assay. In kind it is functional, cell-based. A digest of the protocol: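 Cells kept at 37 °C in humidified 5% CO2 in RPMI 1640 with 10% heat-inactivated FBS, penicillin (100 units/mL) and streptomycin, and checked for mycoplasma. Seeded, grown 24 h, then exposed to drug for 3 days in serum-containing medium. Fixed with 50% TCA solution for 1 h at 4 °C, stained with 0.4% SRB, dye eluted in 10 mM Tris pH 10.5, read at 570 nm. Growth expressed as % T/C; IC50 derived.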

Structures are written as SMILES. pIC50: −log10 of the molar value. Values after ≈ are worked out from the molar mass of the structure shown.

What is called solubility is how much of the substance goes into solution per volume. A low value points to little dissolved substance. For orientation: pIC50 means −log10 of the IC50, conventionally taken in molar units. High values mean a low IC50, low ones a high IC50. `COS(=O)(=O)[O-].C[N+]1(C)CCN(C(=O)c2ccc3c(c2)/C(=C2/Nc4ccccc4C2=O)C(=O)N3)CC1` gave a solubility in data set [1] of 60000 µg/mL. Moreover, the pIC50 in data set [2] (lxfl 529l) was 5.46.

Take `O=C1Nc2ccc(C(=O)NCCO)cc2/C1=C1/Nc2ccccc2/C1=N\O`: the solubility in data set [1] was 179 µg/mL (≈ 491 µM). In data set [2] (Homo sapiens, LXFL 529L, 72 h), this molecule had a pIC50 of 5.35.

Regarding `O=C1Nc2ccc(C(=O)NCCO)cc2/C1=C1/Nc2ccccc2C1=O`, the concentration in solution in data set [1] (solubility) was 9.5 µg/mL (≈ 27.2 µM). Moreover, the pIC50 in data set [2] (Homo sapiens, LXFL 529L, 72 h) was 5.04.

In turn, `O=C1Nc2ccc(C(=O)N3CCNCC3)cc2/C1=C1/Nc2ccccc2C1=O` showed a solubility in data set [1] of 4.2 µg/mL (≈ 11.2 µM). In data set [2] (Homo sapiens, LXFL 529L, 72 h), the pIC50 was 5.49.

In turn, `O=C1Nc2ccc(C(=O)Nc3cccnc3)cc2/C1=C1/Nc2ccccc2C1=O` yielded a solubility in data set [1] of 55.5 µg/mL (≈ 145 µM). Besides, the pIC50 in data set [2] (Homo sapiens, LXFL 529L, 72 h) is below 5.00.

Molecule `CN(CC[N+](C)(C)C)C(=O)c1ccc2c(c1)/C(=C1/Nc3ccccc3C1=O)C(=O)N2.[I-]` registered a solubility in data set [1] of 1600 µg/mL. Also, the pIC50 in data set [2] (Homo sapiens, LXFL 529L, 72 h) is 5.24.

As for `CN(C)CCN(C)C(=O)c1ccc2c(c1)/C(=C1/Nc3ccccc3C1=O)C(=O)N2`, the solubility in data set [1] turned out to be 35.4 µg/mL (≈ 90.7 µM). The molecule also showed a pIC50 in data set [2] (Homo sapiens, LXFL 529L, 72 h) of 5.27.

On to `CN1CCN(CCNC(=O)c2ccc3c(c2)/C(=C2/Nc4ccccc4C2=O)C(=O)N3)CC1.Cl`, for which the solubility in data set [1] is above 2000 µg/mL. In data set [2] (lxfl 529l), this molecule showed a pIC50 of 5.22.

Consider `O=C1Nc2ccc(C(=O)NC[C@H](O)[C@@H](O)[C@H](O)[C@H](O)CO)cc2/C1=C1/Nc2ccccc2C1=O`, for which the concentration in solution in data set [1] (solubility) was 21.6 µg/mL (≈ 46 µM). Besides, the negative-log IC50 (pIC50) in data set [2] (Homo sapiens, LXFL 529L, 72 h) was below 4.52.

`CN(C)c1ccc(NC(=O)c2ccc3c(c2)/C(=C2/Nc4ccccc4C2=O)C(=O)N3)cc1` gave a solubility in data set [1] of 580 µg/mL (≈ 1370 µM). The pIC50 in data set [2] (Homo sapiens, LXFL 529L, 72 h) is 5.92.

In turn, `O=C1Nc2ccccc2/C1=C1/Nc2ccccc2C1=O` [INDIRUBIN] showed a pIC50 in data set [2] (Homo sapiens, LXFL 529L, 72 h) of 5.00.

Take `O=C1Nc2ccc(C(=O)N(CCO)CCO)cc2/C1=C1/Nc2ccccc2/C1=N\O`: in data set [1], the solubility was 523 µg/mL (≈ 1280 µM). In addition, the pIC50 in data set [2] (Homo sapiens, LXFL 529L, 72 h) is 5.23.

With `CN1CCN(c2ccc(NC(=O)c3ccc4c(c3)/C(=C3/Nc5ccccc5/C3=N\O)C(=O)N4)cc2)CC1`, the solubility in data set [1] turned out to be 1600 µg/mL (≈ 3240 µM). Also, the pIC50 in data set [2] (Homo sapiens, LXFL 529L, 72 h) was 5.38.

Consider `C[N+]1(C)CCN(C(=O)c2ccc3c(c2)/C(=C2/Nc4ccccc4C2=O)C(=O)N3)CC1.[I-]`, for which, in data set [1], the concentration in solution (solubility) came to 2450 µg/mL. The molecule also gave a negative-log IC50 (pIC50) in data set [2] (Homo sapiens, LXFL 529L, 72 h) of 5.60.

`COS(=O)(=O)[O-].C[N+](C)(C)CCNC(=O)c1ccc2c(c1)/C(=C1/Nc3ccccc3C1=O)C(=O)N2` displayed a solubility in data set [1] of 53000 µg/mL. The same molecule had a negative-log IC50 (pIC50) in data set [2] (Homo sapiens, LXFL 529L, 72 h) of 5.07.

For `COc1ccc2c(c1)/C(=C1/Nc3ccccc3/C1=N\OCCO[C@@H]1O[C@H](CO)[C@@H](O)[C@H](O)[C@H]1O)C(=O)N2`, in data set [1], the solubility came to 42 µg/mL (≈ 81.8 µM). In data set [2] (Homo sapiens, LXFL 529L, 72 h), this molecule gave a pIC50 of 6.30.

In the case of `O=C1Nc2ccc(C(=O)O)cc2/C1=C1/Nc2ccccc2C1=O`, in data set [1], the concentration in solution (solubility) was 41 µg/mL (≈ 134 µM). In data set [2] (Homo sapiens, LXFL 529L, 72 h), this molecule had a pIC50 of 5.15.

Molecule `CN(C)CCNC(=O)c1ccc2c(c1)/C(=C1/Nc3ccccc3C1=O)C(=O)N2` came in with a solubility in data set [1] of 13 µg/mL (≈ 34.5 µM). In data set [2] (Homo sapiens, LXFL 529L, 72 h), this molecule had a pIC50 of 5.64.

On to `O=C1Nc2ccc(C(=O)N(CCO)CCO)cc2/C1=C1/Nc2ccccc2C1=O`, for which, in data set [1], the solubility is 6.8 µg/mL (≈ 17.3 µM). The molecule also gave a pIC50 in data set [2] (Homo sapiens, LXFL 529L, 72 h) of 5.33.

Take `CN1CCN(C(=O)c2ccc3c(c2)/C(=C2/Nc4ccccc4C2=O)C(=O)N3)CC1`: the solubility in data set [1] was determined as 1000 µg/mL (≈ 2570 µM). For the same molecule, the pIC50 in data set [2] (Homo sapiens, LXFL 529L, 72 h) was 5.41.

In turn, `CN1CCN(CCNC(=O)c2ccc3c(c2)/C(=C2/Nc4ccccc4C2=O)C(=O)N3)CC1` returned a solubility in data set [1] of 700 µg/mL (≈ 1620 µM). The pIC50 in data set [2] (Homo sapiens, LXFL 529L, 72 h) was 5.11.

On to `CN(C)CCN(C)C(=O)c1ccc2c(c1)/C(=C1/Nc3ccccc3/C1=N\O)C(=O)N2`, for which, in data set [1], the solubility was determined as 6400 µg/mL (≈ 15800 µM). The pIC50 in data set [2] (Homo sapiens, LXFL 529L, 72 h) is 5.66.

In data set [1], `O=C1Nc2ccc(C(=O)N(CCO)CCO)cc2/C1=C1/Nc2ccccc2/C1=N\OCC(O)CO` (configuration not stated) had a solubility of 21 µg/mL (≈ 43.5 µM). This molecule showed a pIC50 in data set [2] (Homo sapiens, LXFL 529L, 72 h) of 4.37.

Consider `CN(C)CCN(C)C(=O)c1ccc2c(c1)/C(=C1/Nc3ccccc3/C1=N\OCCO[C@@H]1O[C@H](CO)[C@@H](O)[C@H](O)[C@H]1O)C(=O)N2`, for which the solubility in data set [1] was above 380 µg/mL. Further, the pIC50 in data set [2] (Homo sapiens, LXFL 529L, 72 h) was below 5.00.
